{
  "source": "ChEMBL document CHEMBL1155425",
  "about": "“Synthesis and antitumor activity of 1-mesityl-3-(2-naphthoylmethano)-1H-imidazolium bromide” (Bioorg Med Chem Lett, 2010)",
  "key": {"Mus musculus": {"system": "Mus musculus", "test": "Acute toxicity in human A549 cells xenografted mouse at 10 to 80 mg/kg", "assay_type": "organism-based", "parameters": "dose 10-80 mg/kg", "details": "in vivo"}, "[1]": {"test": "Selectivity ratio of IC50 for human A549 cells to IC50 for human Raji cells", "assay_type": "functional"}, "[2]": {"test": "Selectivity ratio of IC50 for human A549 cells to IC50 for human Hep2 cells", "assay_type": "functional"}, "A549 [3]": {"system": "A549", "test": "Antitumor activity against human A549 cells xenografted in nude mouse assessed as increase in tumor volume at 4 mg/kg, ip administered every 2 days for 19 days measured on day 19 postimplantation relative to tumor volume on day of implantation", "assay_type": "functional", "details": "route intraperitoneal", "summary_of_the_method": "(§1)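 Nude mice implanted s.c. in right flank with A549 cells (2 × 10⁷ cells/mL) on day 0. Treatment began at mean tumor ~100 mm³ (day 1). Compound in 0.5% CMC-Na given ip every 2 days for 19 days, 0.2 mL per 20 g body weight; cisplatin 1 mg/kg as reference. Caliper volume (W² × L)/2, expressed as RTV = TVn/TV₁.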"}, "K562 [4]": {"system": "K562", "test": "Cytotoxicity in human K562 cells after 48 hrs by MTT assay", "assay_type": "functional, cell-based", "details": "K562, 48 h", "summary_of_the_method": "(§2)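 Cells grown at 37 °C, 5% CO₂, in RPMI 1640 with 10% fetal serum. Exposed 48 h to compound at 0.1–100 µg/mL. Viability by MTT, absorbance at 570 nm. IC50 is the concentration giving 50% reduction in absorbance versus untreated cells; triplicate tests.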"}, "SMMC-7721": {"system": "SMMC-7721", "test": "Cytotoxicity in human SMMC7721 cells after 48 hrs by MTT assay", "assay_type": "functional, cell-based", "details": "SMMC-7721, 48 h", "summary_of_the_method": "as §2"}, "EJ": {"system": "EJ", "test": "Cytotoxicity in human EJ cells after 48 hrs by MTT assay", "assay_type": "functional, cell-based", "summary_of_the_method": "as §2"}, "HEp-2": {"system": "HEp-2", "test": "Cytotoxicity in human Hep2 cells after 48 hrs by MTT assay", "assay_type": "functional, cell-based", "details": "HEp-2, 48 h", "summary_of_the_method": "as §2"}, "A549 [5]": {"system": "A549", "test": "Cytotoxicity in human A549 cells after 48 hrs by MTT assay", "assay_type": "functional, cell-based", "details": "A549, 48 h", "summary_of_the_method": "as §2"}, "HepG2": {"system": "HepG2", "test": "Cytotoxicity in human HepG2 cells after 48 hrs by MTT assay", "assay_type": "functional, cell-based", "details": "HepG2, 48 h", "summary_of_the_method": "as §2"}, "Raji": {"system": "Raji", "test": "Cytotoxicity in human Raji cells after 48 hrs by MTT assay", "assay_type": "functional, cell-based", "summary_of_the_method": "as §2"}, "K562 [6]": {"system": "K562", "test": "Induction of apoptosis in human K562 cells at 2 ug/ml after 24 hrs by Annexin-V-FITC/PI double labelled cytometry", "assay_type": "functional", "summary_of_the_method": "(§3)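 K562 cells (1 × 10⁶/mL) treated 24 h, then resuspended in binding buffer. Stained with Annexin V-FITC and PI for 15 min at room temperature in the dark, diluted in binding buffer, analyzed by flow cytometry. Apoptosis rate given as mean ± S.D. of at least three independent experiments.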"}, "K562 [7]": {"system": "K562", "test": "Induction of apoptosis in human K562 cells at 10 ug/ml after 24 hrs by Annexin-V-FITC/PI double labelled cytometry", "assay_type": "functional", "summary_of_the_method": "as §3"}, "K562 [8]": {"system": "K562", "test": "Cell cycle arrest in human K562 cells assessed as accumulation at G1 phase at 2 ug/ml after 24 hrs by flow cytometry", "assay_type": "functional", "summary_of_the_method": "(§4)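 K562 cells, synchronized, treated 24 h. Trypsinized, washed in PBS, fixed overnight in ice-cold 70% EtOH. Treated with RNase A 100 µg/mL at 37 °C for 30 min, then stained with propidium iodide (final 50 µg/mL). 20,000 cells analyzed by flow cytometry for DNA content; phase percentages representative of three independent experiments.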"}, "K562 [9]": {"system": "K562", "test": "Cell cycle arrest in human K562 cells assessed as accumulation at S phase at 2 ug/ml after 24 hrs by flow cytometry", "assay_type": "functional", "summary_of_the_method": "as §4"}, "K562 [10]": {"system": "K562", "test": "Cell cycle arrest in human K562 cells assessed as accumulation at G2/M phase at 2 ug/ml after 24 hrs by flow cytometry", "assay_type": "functional", "summary_of_the_method": "as §4"}, "K562 [11]": {"system": "K562", "test": "Cell cycle arrest in human K562 cells assessed as accumulation at G1 phase at 10 ug/ml after 24 hrs by flow cytometry", "assay_type": "functional", "summary_of_the_method": "as §4"}, "K562 [12]": {"system": "K562", "test": "Cell cycle arrest in human K562 cells assessed as accumulation at S phase at 10 ug/ml after 24 hrs by flow cytometry", "assay_type": "functional", "summary_of_the_method": "as §4"}, "K562 [13]": {"system": "K562", "test": "Cell cycle arrest in human K562 cells assessed as accumulation at G2/M phase at 10 ug/ml after 24 hrs by flow cytometry", "assay_type": "functional", "summary_of_the_method": "as §4"}, "A549 [14]": {"system": "A549", "test": "Antitumor activity against human A549 cells xenografted in nude mouse assessed as increase in tumor volume at 8 mg/kg, ip administered every 2 days for 19 days measured on day 19 postimplantation relative to tumor volume on day of implantation", "assay_type": "functional", "details": "route intraperitoneal", "summary_of_the_method": "as §1"}},
  "data": [
    {"smiles": "Cc1cc(C)c(-n2cc[n+](CC(=O)c3ccc4ccccc4c3)c2)c(C)c1.[Br-]", "values": [
      {"measurement": "Activity", "setting": "Mus musculus", "value": "Non-toxic"},
      {"measurement": "Ratio IC50", "setting": "[1]", "value": 8},
      {"measurement": "Ratio IC50", "setting": "[2]", "value": 8},
      {"measurement": "fold change (FC)", "setting": "A549 [3]", "value": 5.3},
      {"measurement": "IC50", "setting": "K562 [4]", "value": 1.7, "unit": "µg/mL"},
      {"measurement": "IC50", "setting": "SMMC-7721", "value": 1.8, "unit": "µg/mL"},
      {"measurement": "IC50", "setting": "EJ", "value": 1.2, "unit": "µg/mL"},
      {"measurement": "IC50", "setting": "HEp-2", "value": 0.3, "unit": "µg/mL"},
      {"measurement": "IC50", "setting": "A549 [5]", "value": 5, "unit": "µg/mL"},
      {"measurement": "IC50", "setting": "HepG2", "value": 2.2, "unit": "µg/mL"},
      {"measurement": "IC50", "setting": "Raji", "value": 0.7, "unit": "µg/mL"},
      {"measurement": "Activity", "setting": "K562 [6]", "value": 8.1, "unit": "%"},
      {"measurement": "Activity", "setting": "K562 [7]", "value": 15.5, "unit": "%"},
      {"measurement": "Activity", "setting": "K562 [8]", "value": 40, "unit": "%"},
      {"measurement": "Activity", "setting": "K562 [9]", "value": 45, "unit": "%"},
      {"measurement": "Activity", "setting": "K562 [10]", "value": 16, "unit": "%"},
      {"measurement": "Activity", "setting": "K562 [11]", "value": 56, "unit": "%"},
      {"measurement": "Activity", "setting": "K562 [12]", "value": 26, "unit": "%"},
      {"measurement": "Activity", "setting": "K562 [13]", "value": 19, "unit": "%"},
      {"measurement": "fold change (FC)", "setting": "A549 [14]", "value": 3.1}
    ]}
  ]
}
